# Calls of active or inactive are those of the source. The calls are words filed in the database; no cut-off is given here.
# Legend:
# [1] = tested on: U-251; assay: Growth inhibition of human U251 cells incubated for 48 hrs by sulforhodamine B assay; type: functional; conditions: U-251, 48 h
# [2] = tested on: CAKI-1; assay: Growth inhibition of human Caki1 cells incubated for 48 hrs by sulforhodamine B assay; type: functional; conditions: CAKI-1, 48 h
# [3] = tested on: Thermus aquaticus; assay: Inhibition of Thermus aquaticus DNA polymerase-mediated amplification of fragment of pBR322 by PCR
# How it was run: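 PCR amplification of a pBR322 fragment by Taq polymerase with increasing compound (0.25–40) for 25 cycles: 94 °C, 58 °C and 72 °C, 30 s each. Products were run on 2% agarose in 0.5X TBE (4.2 V/cm, 1.5 h) and stained with ethidium bromide. IC50 is the concentration halving activity; MIC is the lowest concentration that suppresses activity.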
# [4] = tested on: MDA-MB-468; assay: Growth inhibition of human MDA-MB-468 cells incubated for 48 hrs by sulforhodamine B assay; type: functional; conditions: MDA-MB-468, 48 h
# [5] = tested on: MOLT-4; assay: Growth inhibition of human MOLT4 cells incubated for 48 hrs by sulforhodamine B assay; type: functional; conditions: MOLT-4, 48 h
# [6] = tested on: NCI/ADR-RES; assay: Growth inhibition of human NCI-ADR-RES cells incubated for 48 hrs by sulforhodamine B assay; type: functional
# [7] = tested on: NCI-H460; assay: Growth inhibition of human NCI-H460 cells incubated for 48 hrs by sulforhodamine B assay; type: functional; conditions: NCI-H460, 48 h
# [8] = tested on: Escherichia coli; assay: Binding affinity to Escherichia coli supercoiled pBR322 DNA up to 100 uM by agarose gel electrophoresis
# How it was run: (§1)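 Supercoiled pBR322 mixed with ligand (0–100 µM) in 10 mM Tris, 50 mM KCl with no enzyme, then run on agarose gel. Shift in electrophoretic mobility was read as intercalation/binding.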
# [9] = tested on: SF-539; assay: Growth inhibition of human SF539 cells incubated for 48 hrs by sulforhodamine B assay; type: functional; conditions: SF-539, 48 h
# [10] = target: Telomerase reverse transcriptase (Homo sapiens) (UniProt O14746); assay: Inhibition of telomerase activity in human HeLa cells using 5'AATCCGTCGAGCAGAGTT3' as substrate after 30 mins by Sybr green1 staining based TRAP-PCR method; type: cell-based
# Telomerase reverse transcriptase (Homo sapiens), sequence (O14746 whole entry): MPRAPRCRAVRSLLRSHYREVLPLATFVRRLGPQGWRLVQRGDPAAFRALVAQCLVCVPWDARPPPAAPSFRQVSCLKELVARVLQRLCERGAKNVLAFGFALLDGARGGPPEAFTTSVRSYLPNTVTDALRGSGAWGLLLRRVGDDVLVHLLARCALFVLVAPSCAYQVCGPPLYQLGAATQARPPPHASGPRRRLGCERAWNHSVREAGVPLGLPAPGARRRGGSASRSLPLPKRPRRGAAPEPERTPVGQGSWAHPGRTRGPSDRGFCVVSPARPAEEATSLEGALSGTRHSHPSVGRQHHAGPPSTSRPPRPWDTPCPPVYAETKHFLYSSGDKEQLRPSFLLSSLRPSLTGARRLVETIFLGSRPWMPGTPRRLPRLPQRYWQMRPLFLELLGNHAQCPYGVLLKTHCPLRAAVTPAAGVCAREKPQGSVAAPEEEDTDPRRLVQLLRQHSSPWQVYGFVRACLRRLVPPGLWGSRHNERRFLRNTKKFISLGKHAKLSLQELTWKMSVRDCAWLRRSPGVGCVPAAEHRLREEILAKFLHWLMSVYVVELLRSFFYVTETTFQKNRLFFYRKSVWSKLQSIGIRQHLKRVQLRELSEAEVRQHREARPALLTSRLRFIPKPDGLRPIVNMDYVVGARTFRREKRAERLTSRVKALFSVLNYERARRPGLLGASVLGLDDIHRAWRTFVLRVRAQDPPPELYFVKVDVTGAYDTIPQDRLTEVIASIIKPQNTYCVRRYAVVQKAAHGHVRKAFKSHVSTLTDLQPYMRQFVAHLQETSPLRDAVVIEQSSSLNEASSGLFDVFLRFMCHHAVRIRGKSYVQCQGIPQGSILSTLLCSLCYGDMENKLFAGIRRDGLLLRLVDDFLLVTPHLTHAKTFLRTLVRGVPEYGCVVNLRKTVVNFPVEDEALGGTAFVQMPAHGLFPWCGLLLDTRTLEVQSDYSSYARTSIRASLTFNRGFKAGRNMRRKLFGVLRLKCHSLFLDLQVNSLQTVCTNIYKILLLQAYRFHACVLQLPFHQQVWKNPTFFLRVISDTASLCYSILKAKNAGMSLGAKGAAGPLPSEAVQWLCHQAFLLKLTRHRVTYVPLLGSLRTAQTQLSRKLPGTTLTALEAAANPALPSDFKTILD
# [11] = tested on: Malme-3M; assay: Growth inhibition of human MALME-3M cells incubated for 48 hrs by sulforhodamine B assay; type: functional
# [12] = target: T1, DNA topoisomerase 2-alpha (Homo sapiens, UniProt P11388); assay: Inhibition of human topoisomerase-2alpha-mediated relaxation of supercoiled pBR322 DNA after 1 hr by ethidium bromide staining based agarose gel electrophoresis
# T1 sequence (P11388 whole entry): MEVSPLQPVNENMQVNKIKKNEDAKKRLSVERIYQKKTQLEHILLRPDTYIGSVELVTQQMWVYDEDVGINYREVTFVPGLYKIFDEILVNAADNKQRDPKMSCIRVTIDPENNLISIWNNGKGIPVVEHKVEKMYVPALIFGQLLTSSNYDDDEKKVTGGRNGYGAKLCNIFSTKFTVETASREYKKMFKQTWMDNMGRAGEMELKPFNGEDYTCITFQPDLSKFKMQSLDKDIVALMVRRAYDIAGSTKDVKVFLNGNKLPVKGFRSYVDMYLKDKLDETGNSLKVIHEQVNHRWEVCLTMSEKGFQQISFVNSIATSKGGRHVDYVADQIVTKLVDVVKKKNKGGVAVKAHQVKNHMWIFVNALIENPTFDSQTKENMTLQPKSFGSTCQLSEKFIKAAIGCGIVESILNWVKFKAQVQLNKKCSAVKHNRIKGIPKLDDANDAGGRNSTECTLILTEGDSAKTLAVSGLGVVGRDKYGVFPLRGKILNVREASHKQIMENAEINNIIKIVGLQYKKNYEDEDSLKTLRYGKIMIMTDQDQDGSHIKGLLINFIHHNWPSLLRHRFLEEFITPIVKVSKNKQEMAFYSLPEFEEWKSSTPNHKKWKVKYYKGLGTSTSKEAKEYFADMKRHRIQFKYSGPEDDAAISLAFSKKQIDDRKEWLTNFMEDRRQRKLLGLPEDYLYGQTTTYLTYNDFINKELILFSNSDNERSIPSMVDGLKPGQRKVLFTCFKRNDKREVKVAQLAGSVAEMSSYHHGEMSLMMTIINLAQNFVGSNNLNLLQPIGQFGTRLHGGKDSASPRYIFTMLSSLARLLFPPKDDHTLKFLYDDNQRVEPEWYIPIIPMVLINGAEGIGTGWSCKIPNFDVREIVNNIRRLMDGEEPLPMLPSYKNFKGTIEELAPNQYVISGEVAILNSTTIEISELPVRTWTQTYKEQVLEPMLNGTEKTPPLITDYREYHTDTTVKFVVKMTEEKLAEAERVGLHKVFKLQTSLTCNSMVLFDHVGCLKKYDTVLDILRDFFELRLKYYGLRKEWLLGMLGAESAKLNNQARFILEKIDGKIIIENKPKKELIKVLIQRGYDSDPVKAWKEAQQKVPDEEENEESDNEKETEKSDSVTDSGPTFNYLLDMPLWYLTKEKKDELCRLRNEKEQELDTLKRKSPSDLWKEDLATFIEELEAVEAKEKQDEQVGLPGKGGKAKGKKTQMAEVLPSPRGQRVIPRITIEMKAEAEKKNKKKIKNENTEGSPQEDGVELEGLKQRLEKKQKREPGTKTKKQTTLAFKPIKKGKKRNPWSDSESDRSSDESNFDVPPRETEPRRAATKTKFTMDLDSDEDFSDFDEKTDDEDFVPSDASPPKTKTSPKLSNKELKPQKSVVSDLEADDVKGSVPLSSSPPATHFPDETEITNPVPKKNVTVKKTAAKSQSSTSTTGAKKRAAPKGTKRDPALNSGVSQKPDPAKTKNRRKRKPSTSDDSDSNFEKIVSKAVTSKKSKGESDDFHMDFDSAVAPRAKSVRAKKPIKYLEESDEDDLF
# How it was run: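 Supercoiled pBR322 was incubated with compound (0.5–100) and 1 U human topoisomerase IIα in enzyme buffer for 1 h at 37 °C. Reactions were stopped with Tris/EDTA/NaCl loading buffer (pH 8.0) and run on 1% agarose in TAE with 0.1% SDS (4.9 V/cm, 90 min), then stained with ethidium bromide. IC50 is the concentration reducing relaxation activity by 50%.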
# [13] = tested on: KM12; assay: Growth inhibition of human KM12 cells incubated for 48 hrs by sulforhodamine B assay; type: functional; conditions: KM12, 48 h
# [14] = tested on: SK-OV-3; assay: Growth inhibition of human SKOV3 cells incubated for 48 hrs by sulforhodamine B assay; type: functional; conditions: SK-OV-3, 48 h
# [15] = tested on: IGROV-1; assay: Growth inhibition of human IGROV1 cells incubated for 48 hrs by sulforhodamine B assay; type: functional; conditions: IGROV-1, 48 h
# [16] = tested on: PC-3; assay: Growth inhibition of human PC3 cells incubated for 48 hrs by sulforhodamine B assay; type: functional; conditions: PC-3, 48 h
# [17] = tested on: A498; assay: Growth inhibition of human A498 cells incubated for 48 hrs by sulforhodamine B assay; type: functional; conditions: A498, 48 h
# [18] = tested on: Hs-578T; assay: Growth inhibition of human Hs 578T cells incubated for 48 hrs by sulforhodamine B assay; type: functional
# [19] = tested on: HL-60; assay: Growth inhibition of human HL60 cells incubated for 48 hrs by sulforhodamine B assay; type: functional; conditions: HL-60, 48 h
# [20] = tested on: NCI-H522; assay: Growth inhibition of human NCI-H522 cells incubated for 48 hrs by sulforhodamine B assay; type: functional; conditions: NCI-H522, 48 h
# [21] = tested on: MCF7; assay: Growth inhibition of human MCF7 cells incubated for 48 hrs by sulforhodamine B assay; type: functional; conditions: MCF7, 48 h
# [22] = tested on: K562; assay: Growth inhibition of human K562 cells incubated for 48 hrs by sulforhodamine B assay; type: functional; conditions: K562, 48 h
# [23] = tested on: Escherichia coli; assay: Binding affinity to Escherichia coli supercoiled pBR322 DNA assessed as DNA intercalation up to 100 uM by agarose gel electrophoresis; how it was run: as §1
# [24] = tested on: Jurkat; assay: Cell cycle arrest in human Jurkat T cells assessed as accumulation at G0/G1 phase at 3.2 uM after 24 hrs by propidium iodide staining based flow cytometry (reference value: 62.7 to 68.6%); type: functional
# [25] = tested on: Jurkat; assay: Induction of apoptosis in human Jurkat T cells assessed as caspase3 activation at 6.4 uM after 24 hrs by colorimetric assay relative to control; type: functional
# How it was run: (§2)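 Jurkat cells were treated 24 h (0–6.4), and 3×10^6 cells were washed in PBS and lysed 10 min on ice. Cleared lysate was incubated 2 h at 37 °C in the dark with 10 mM DTT buffer and DEVD-pNA substrate. Absorbance at 405 nm was read against a no-substrate blank and expressed as fold over untreated cells. Valinomycin for 1 h was the positive control; three experiments.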
# [26] = tested on: Jurkat; assay: Cell cycle arrest in human Jurkat T cells assessed as accumulation at G2/M phase at 3.2 uM after 24 hrs by propidium iodide staining based flow cytometry (reference value: 17.1 to 20.8%); type: functional
# [27] = tested on: Jurkat; assay: Induction of apoptosis in human Jurkat T cells at 6.4 uM after 24 hrs by annexin V-phycoerythrin/7-AAD staining based flow cytometry (reference value: 5.8 to 6.6%); type: functional
# [28] = target: T1, DNA topoisomerase 2-alpha; assay: Poison activity at human topoisomerase-2alpha assessed as stabilization of DNA-enzyme cleavage complex at 0.5 to 100 uM using supercoiled pBR322 DNA as substrate after 1 hr by ethidium bromide staining based agarose gel electrophoresis
# How it was run: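 Cleavage-complex test: supercoiled pBR322 was exposed to compound (0.5–100) with 5 U human topoisomerase IIα for 1 h at 37 °C. Products were run on 1% agarose in TAE with 0.1% SDS (4.9 V/cm, 90 min) and stained with ethidium bromide, with nicked and linearized pBR322 as markers.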
# [29] = tested on: Jurkat; assay: Induction of apoptosis in human Jurkat T cells assessed as caspase3 activation at 1.6 uM after 24 hrs by colorimetric assay relative to control; type: functional; how it was run: as §2
# [30] = tested on: Jurkat; assay: Induction of apoptosis in human Jurkat T cells assessed as PARP cleavage at 3.2 uM after 24 hrs by flow cytometry (reference value: 4.8%); type: functional
# [31] = tested on: Jurkat; assay: Induction of apoptosis in human Jurkat T cells at 3.2 uM after 24 hrs by annexin V-phycoerythrin/7-AAD staining based flow cytometry (reference value: 5.8 to 6.6%); type: functional
Structure (SMILES),GI50 [1] [nM],GI50 [2] [nM],MIC [3] [µM],GI50 [4] [nM],GI50 [5] [nM],GI50 [6] [nM],GI50 [7] [nM],GI50 [9] [nM],GI50 [11] [nM],IC50 [12] [nM],GI50 [13] [nM],GI50 [14] [nM],GI50 [15] [nM],GI50 [16] [nM],GI50 [17] [nM],GI50 [18] [nM],GI50 [19] [nM],GI50 [20] [nM],GI50 [21] [nM],GI50 [22] [nM],also measured
COc1ccccc1CNCCCN1C(=O)c2ccc3c4c(ccc(c24)C1=O)C(=O)N(CCCCNCCCN)C3=O,787,13200,0.5,284,939,5990,767,1680,984,7000,2550,4030,1440,2300,4400,2300,1060,1460,643,1900,Activity [8]: Active; inhibition [10]: inactive
CNCCCNCCCN1C(=O)c2ccc3c4c(ccc(c24)C1=O)C(=O)N(CCCNCc1ccccc1OC)C3=O,1610,,,1000,534,12100,429,782,633,,1180,2950,1450,1600,1540,3020,2000,1230,512,408,
COc1ccccc1CNCCCN1C(=O)c2ccc3c4c(ccc(c24)C1=O)C(=O)N(CCCNCCCCN)C3=O,173,198,0.5,85,302,366,313,280,174,8100,324,290,179,230,619,1120,216,172,185,281,Activity [23]: Active; Activity [24]: 59.7%; fold change (FC) [25]: 5.6; Activity [26]: 20.8%; inhibition [10]: inactive; Activity [27]: 22.2%; Activity [28]: inactive; fold change (FC) [29]: 2.6; Activity [30]: 16.6%; Activity [31]: 17.9%
COc1ccccc1CNCCCN1C(=O)c2ccc3c4c(ccc(c24)C1=O)C(=O)N(CCCOCCCCOCCCN)C3=O,1240,1830,1,289,546,1470,657,1680,248,5500,1270,2360,1260,1440,1320,2020,810,919,333,494,
COc1ccccc1CNCCCN1C(=O)c2ccc3c4c(ccc(c24)C1=O)C(=O)N(CCCN)C3=O,1590,1760,,406,433,2900,524,1300,366,,1620,2670,1000,1660,1540,1740,1560,1570,302,1090,
COc1ccccc1CNCCCN1C(=O)c2ccc3c4c(ccc(c24)C1=O)C(=O)N(CCCNCCCN)C3=O,108,828,0.25,246,194,1160,154,968,393,1500,705,1040,275,477,398,1220,812,572,129,264,Activity [23]: Active; Activity [24]: 56.1%; Activity [26]: 27.8%; inhibition [10]: inactive; Activity [27]: 14.5%; Activity [30]: 7.2%
COc1ccccc1CNCCCN1C(=O)c2ccc3c4c(ccc(c24)C1=O)C(=O)N(CCCNCCNCCCN)C3=O,1170,21700,,456,173,23100,2080,2880,1610,,3250,4040,3690,5910,5010,5510,254,1220,422,324,
CNCCCNCCCCNCCCN1C(=O)c2ccc3c4c(ccc(c24)C1=O)C(=O)N(CCCNCc1ccccc1OC)C3=O,3240,2250,,1890,5210,7090,2530,2040,939,,2750,6190,3020,7450,1780,2900,3680,5620,2770,2780,
COc1ccccc1CNCCCN1C(=O)c2ccc3c4c(ccc(c24)C1=O)C(=O)N(CCCNCCCCNCCCN)C3=O,328,2610,0.25,133,584,2040,311,426,241,2200,340,2110,360,564,1340,1360,438,180,200,301,
